Legend:
[1] = ST_JUDE: Cytotoxicity using luciferase to measure ATP as an indicator of the viability of human epithelial embryonic kidney cells (HEK293); format: toxicity, cell-based
[2] = ST_JUDE: Cytotoxicity using luciferase to measure ATP as an indicator of the viability of human Burkitt''s lymphoma lymphoblast cells (Raji); format: toxicity, cell-based
Plasmodium falciparum [3] = assay: ST_JUDE: Cytotoxicity against Plasmodium falciparum V1/S; format: functional, organism-based
[4] = ST_JUDE: Cytotoxicity using luciferase to measure ATP as an indicator of the viability of human foreskin fibroblast cells (BJ); format: toxicity, cell-based
Plasmodium falciparum [5] = assay: ST_JUDE: Cytotoxicity against Plasmodium falciparum Dd2; format: functional, organism-based
Plasmodium falciparum [6] = assay: ST_JUDE: Cytotoxicity against Plasmodium falciparum D10 transfected with yeast DHOD; format: functional, organism-based
Plasmodium falciparum [7] = assay: ST_JUDE: Plasmodium falciparum 3D7 EC50 (uM) as measured by SYBR green dye; format: functional, organism-based
Plasmodium falciparum [8] = assay: ST_JUDE: Cytotoxicity against Plasmodium falciparum SB-A6; format: functional, organism-based
Plasmodium falciparum [9] = assay: ST_JUDE: Cytotoxicity against Plasmodium falciparum K1; format: functional, organism-based
In short: (§1)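 Asexual P. falciparum grown in human erythrocytes, exposed to compounds for 72 h, and growth read as the DNA quantity in treated versus control cultures. Dose-response run at 12 concentrations from 10 μM to 5 nM.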

Plasmodium falciparum [10] = assay: ST_JUDE: Plasmodium falciparum K1 EC50 (uM) as measured by SYBR green dye; format: functional, organism-based
Leishmania major = assay: ST_JUDE: Cytotoxicity using Alamar Blue to measure viability of Leishmania major; format: functional, organism-based
In short: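 L. major promastigotes; drug susceptibility read with Alamar Blue.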

Plasmodium falciparum [11] = assay: ST_JUDE: Cytotoxicity against Plasmodium falciparum 3D7; format: functional, organism-based; in short: as §1
Plasmodium falciparum [12] = assay: ST_JUDE: Cytotoxicity against Plasmodium falciparum W2; format: functional, organism-based
Trypanosoma brucei = assay: ST_JUDE: Cytotoxicity using luciferase to measure ATP as an indicator of the viability of Trypanosoma brucei; format: functional, organism-based
[13] = ST_JUDE: Cytotoxicity using luciferase to measure ATP as an indicator of the viability of human epithelial hepatocellular carcinoma cells (HepG2); format: toxicity, cell-based
Toxoplasma gondii = assay: ST_JUDE: Growth inhibition of to Toxoplasma gondii, in human U-2OS cells, as measured by luciferase.; format: functional, organism-based; details: RH, U2OS
In short: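 T. gondii parasites engineered to express luciferase; drug sensitivity read by luminescence.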

`CCc1ccc(Nc2cc(C)c3ccc(O)cc3n2)cc1` gave an EC50 [1] of over 43.6 µM, an EC50 [2] of 30.8 µM and an EC50 (Plasmodium falciparum [3]) of 0.182 µM. For the same compound, the EC50 [4] was over 43.6 µM, the EC50 (Plasmodium falciparum [5]) was 0.784 µM and the EC50 (Plasmodium falciparum [6]) was 0.595 µM. It also gave an EC50 (Plasmodium falciparum [7]) of 0.733 µM, an EC50 (Plasmodium falciparum [8]) of 0.831 µM and an EC50 (Plasmodium falciparum [9]) of 0.188 µM. For the same compound, the EC50 (Plasmodium falciparum [10]) was 0.127 µM, the EC50 (Leishmania major) was over 18.7 µM and the EC50 (Plasmodium falciparum [11]) was 0.636 µM. For the same compound, the EC50 (Plasmodium falciparum [12]) was 0.714 µM, the EC50 (Trypanosoma brucei) was over 41.8 µM and the EC50 [13] was 23.5 µM. The EC50 (Toxoplasma gondii) was over 23.9 µM.

With `CCCCCCCCCC[n+]1ccccc1` the EC50 [1] was over 48.9 µM, the EC50 [2] was 9.31 µM and the EC50 (Plasmodium falciparum [3]) was 9.36 µM. The EC50 [4] was over 48.9 µM, the EC50 (Plasmodium falciparum [5]) was 1.15 µM and the EC50 (Plasmodium falciparum [6]) was 3.93 µM. The EC50 (Plasmodium falciparum [7]) was 1.31 µM, the EC50 (Plasmodium falciparum [8]) was 2.88 µM and the EC50 (Plasmodium falciparum [9]) was 3.6 µM. It also gave an EC50 (Plasmodium falciparum [10]) of 1.53 µM, an EC50 (Leishmania major) of over 20.9 µM and an EC50 (Plasmodium falciparum [11]) of 2.29 µM. It also gave an EC50 (Plasmodium falciparum [12]) of 0.899 µM, an EC50 (Trypanosoma brucei) of over 46.9 µM and an EC50 [13] of over 48.9 µM. For the same compound, the EC50 (Toxoplasma gondii) was over 26.8 µM.

`Oc1ccc(Br)cc1CN1CCN(C2CC3CCC2C3)CC1` (stereo not given) showed an EC50 [1] of over 38.2 µM, an EC50 [2] of over 38.2 µM and an EC50 (Plasmodium falciparum [3]) of 0.29 µM. The EC50 [4] was over 38.2 µM, the EC50 (Plasmodium falciparum [5]) was 0.285 µM and the EC50 (Plasmodium falciparum [6]) was 0.864 µM. For the same compound, the EC50 (Plasmodium falciparum [7]) was 0.289 µM, the EC50 (Plasmodium falciparum [8]) was 0.953 µM and the EC50 (Plasmodium falciparum [9]) was 0.131 µM. It also gave an EC50 (Plasmodium falciparum [10]) of 0.181 µM, an EC50 (Leishmania major) of over 16.4 µM and an EC50 (Plasmodium falciparum [11]) of 0.501 µM. The EC50 (Plasmodium falciparum [12]) was 0.519 µM, the EC50 (Trypanosoma brucei) was over 36.6 µM and the EC50 [13] was over 38.2 µM. The EC50 (Toxoplasma gondii) was over 20.9 µM.

With `CCOc1ccc(/C=C2\Oc3c(ccc(O)c3CN3CCCCC3)C2=O)cc1` the EC50 [1] was over 47.1 µM, the EC50 [2] was over 47.1 µM and the EC50 (Plasmodium falciparum [3]) was 1.18 µM. It also gave an EC50 [4] of over 47.1 µM, an EC50 (Plasmodium falciparum [5]) of 2.15 µM and an EC50 (Plasmodium falciparum [6]) of 1.85 µM. It also gave an EC50 (Plasmodium falciparum [7]) of 1.29 µM, an EC50 (Plasmodium falciparum [8]) of 3.39 µM and an EC50 (Plasmodium falciparum [9]) of 0.5 µM. The EC50 (Plasmodium falciparum [10]) was 0.467 µM, the EC50 (Leishmania major) was over 20.2 µM and the EC50 (Plasmodium falciparum [11]) was 1.77 µM. It also gave an EC50 (Plasmodium falciparum [12]) of 1.15 µM, an EC50 (Trypanosoma brucei) of over 45.2 µM and an EC50 [13] of over 47.1 µM. For the same compound, the EC50 (Toxoplasma gondii) was over 25.8 µM.

`CC(C)NCC(O)Cn1c2ccc(Cl)cc2c2cc(Cl)ccc21` (stereo not given) gave an EC50 [1] of 17.7 µM, an EC50 [2] of 20.9 µM and an EC50 (Plasmodium falciparum [3]) of 4.84 µM. For the same compound, the EC50 [4] was over 41.6 µM, the EC50 (Plasmodium falciparum [5]) was 0.239 µM and the EC50 (Plasmodium falciparum [6]) was 0.626 µM. It also gave an EC50 (Plasmodium falciparum [7]) of 0.27 µM, an EC50 (Plasmodium falciparum [8]) of 0.656 µM and an EC50 (Plasmodium falciparum [9]) of 0.477 µM. The EC50 (Plasmodium falciparum [10]) was 0.14 µM, the EC50 (Leishmania major) was over 17.8 µM and the EC50 (Plasmodium falciparum [11]) was 1.8 µM. For the same compound, the EC50 (Plasmodium falciparum [12]) was 0.122 µM, the EC50 (Trypanosoma brucei) was 0.861 µM and the EC50 [13] was 7.62 µM. The EC50 (Toxoplasma gondii) was over 22.8 µM.

With `CC(C)(C)c1cc(C2C(C#N)=C(N)OC3=C2C(=O)CCC3)cc(C(C)(C)C)c1O` (stereo not given) the EC50 [1] was over 36.2 µM, the EC50 [2] was 3.04 µM and the EC50 (Plasmodium falciparum [3]) was 1.52 µM. It also gave an EC50 [4] of over 36.2 µM, an EC50 (Plasmodium falciparum [5]) of 2.53 µM and an EC50 (Plasmodium falciparum [6]) of 2.39 µM. It also gave an EC50 (Plasmodium falciparum [7]) of 1.35 µM, an EC50 (Plasmodium falciparum [8]) of 2.53 µM and an EC50 (Plasmodium falciparum [9]) of 1.86 µM. It also gave an EC50 (Plasmodium falciparum [10]) of 0.427 µM, an EC50 (Leishmania major) of over 15.5 µM and an EC50 (Plasmodium falciparum [11]) of 1.85 µM. For the same compound, the EC50 (Plasmodium falciparum [12]) was 3.44 µM, the EC50 (Trypanosoma brucei) was 5.46 µM and the EC50 [13] was 3.03 µM. The EC50 (Toxoplasma gondii) was 1.34 µM.

With `CC(C)CN1C(=O)c2ccccc2C(C(=O)Nc2ccc(F)cc2F)C1c1cccs1` (stereo not given) the EC50 [1] was over 43.3 µM, the EC50 [2] was over 43.3 µM and the EC50 (Plasmodium falciparum [3]) was 0.942 µM. For the same compound, the EC50 [4] was over 43.3 µM, the EC50 (Plasmodium falciparum [5]) was 0.808 µM and the EC50 (Plasmodium falciparum [6]) was 0.687 µM. It also gave an EC50 (Plasmodium falciparum [7]) of 0.326 µM, an EC50 (Plasmodium falciparum [8]) of 0.97 µM and an EC50 (Plasmodium falciparum [9]) of over 11.1 µM. It also gave an EC50 (Plasmodium falciparum [10]) of 0.399 µM, an EC50 (Leishmania major) of over 18.5 µM and an EC50 (Plasmodium falciparum [11]) of 0.647 µM. It also gave an EC50 (Plasmodium falciparum [12]) of 0.738 µM, an EC50 (Trypanosoma brucei) of 8.86 µM and an EC50 [13] of over 43.3 µM. It also gave an EC50 (Toxoplasma gondii) of over 23.7 µM.

For `CCN1/C(=C/c2cccc[n+]2C)Sc2ccc(OC)cc21`, the EC50 [1] was over 26.2 µM, the EC50 [2] was 3.16 µM and the EC50 (Plasmodium falciparum [3]) was 1.08 µM. It also gave an EC50 [4] of over 26.2 µM, an EC50 (Plasmodium falciparum [5]) of 0.748 µM and an EC50 (Plasmodium falciparum [6]) of 1.27 µM. For the same compound, the EC50 (Plasmodium falciparum [7]) was 0.48 µM, the EC50 (Plasmodium falciparum [8]) was 1.55 µM and the EC50 (Plasmodium falciparum [9]) was 0.784 µM. The EC50 (Plasmodium falciparum [10]) was 0.329 µM, the EC50 (Leishmania major) was 0.0189 µM and the EC50 (Plasmodium falciparum [11]) was 0.603 µM. The EC50 (Plasmodium falciparum [12]) was over 6.72 µM, the EC50 (Trypanosoma brucei) was 3.73 µM and the EC50 [13] was over 26.2 µM. For the same compound, the EC50 (Toxoplasma gondii) was over 14.3 µM.

Compound `O=[N+]([O-])c1ccc(S(=O)(=O)N2CCN(C(=S)NCc3ccco3)CC2)cc1` has an EC50 [1] of over 31.7 µM, an EC50 [2] of over 31.7 µM and an EC50 (Plasmodium falciparum [3]) of 0.269 µM. It also gave an EC50 [4] of over 31.7 µM, an EC50 (Plasmodium falciparum [5]) of 0.123 µM and an EC50 (Plasmodium falciparum [6]) of 0.316 µM. The EC50 (Plasmodium falciparum [7]) was 0.185 µM, the EC50 (Plasmodium falciparum [8]) was 0.289 µM and the EC50 (Plasmodium falciparum [9]) was 0.252 µM. The EC50 (Plasmodium falciparum [10]) was 0.132 µM, the EC50 (Leishmania major) was over 13.6 µM and the EC50 (Plasmodium falciparum [11]) was 0.261 µM. For the same compound, the EC50 (Plasmodium falciparum [12]) was 0.299 µM, the EC50 (Trypanosoma brucei) was over 30.4 µM and the EC50 [13] was over 31.7 µM. The EC50 (Toxoplasma gondii) was over 17.4 µM.

For `CC(C)c1ccc(NC(=O)/C=C/c2ccccc2Cl)cc1`, the EC50 [1] was over 40.7 µM, the EC50 [2] was over 40.7 µM and the EC50 (Plasmodium falciparum [3]) was over 10.5 µM. For the same compound, the EC50 [4] was over 40.7 µM, the EC50 (Plasmodium falciparum [5]) was 1.61 µM and the EC50 (Plasmodium falciparum [6]) was over 10.5 µM. It also gave an EC50 (Plasmodium falciparum [7]) of 1.1 µM, an EC50 (Plasmodium falciparum [8]) of over 10.5 µM and an EC50 (Plasmodium falciparum [9]) of over 10.5 µM. The EC50 (Plasmodium falciparum [10]) was 0.942 µM, the EC50 (Leishmania major) was over 17.4 µM and the EC50 (Plasmodium falciparum [11]) was over 10.5 µM. The EC50 (Plasmodium falciparum [12]) was 0.416 µM, the EC50 (Trypanosoma brucei) was 23.1 µM and the EC50 [13] was over 40.7 µM. The EC50 (Toxoplasma gondii) was over 22.3 µM.
